Data published in ChEMBL document CHEMBL4513216, “Probing the Open Global Health Chemical Diversity Library for Multistage-Active Starting Points for Next-Generation Antimalarials” (ACS Infect Dis, 2020).

experiment: Toxicity liver stage against HepG2, at 10uM; type: cell-based; parameters: test concentration 10 uM, cell line HepG2-A16-CD81EGFP; details: human, HepG2-A16-CD81EGFP cells; read-out: INHIBITION
How it was run: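 Uninfected HepG2-A16-CD81EGFP cells, 3 × 10^3 per well, 1536-well, plated on prespotted compound at 10 μM final, parasite-free screening media added to match infected plates; puromycin 10 μM positive, DMSO 0.5% negative; run in parallel with 48 h PbLuc assay at 37 °C, 5% CO2; viability by CellTiter-Glo luminescence, normalized to controls.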

Row | SMILES | cytotoxicity at 10 µM [%]
1 | CC(CNC(=O)c1ccc(F)cc1I)N1CCCC1 (stereo not given) | 1.28
2 | O=C(CCc1nc(C2CC2)no1)c1ccc2c(c1)OCCO2 | -7.04
3 | c1ccc(CN(Cc2ncc[nH]2)Cc2nccs2)cc1 | 6.35
4 | Cc1ccc(C(=O)N2CCc3ncnc(-c4cnn(C)c4)c3CC2)o1 | 2.11
5 | CCc1nsc(N2CCN(CC(=O)Nc3c(C)n[nH]c3C)CC2)n1 | -3.63
6 | CCc1nc(C)c(C(=O)NCCN2CCCC2)s1 | 1.94
7 | CC(C)OCCOCc1cccc(NC(=O)N2CCCC(O)C2)c1 (stereo not given) | -5.01
8 | C[C@]1(O)CCN(Cc2cncs2)C[C@@H]1Oc1cccc(F)c1 | 6.06
9 | Cn1cc(C(=O)N2CC[C@@]3(O)CCN(C(=O)C4CCCC4)C[C@H]3C2)cn1 | -138
10 | Cc1ccc(CN2Cc3c(C(=O)N(C)C)nn(C)c3C2)s1 | -12.6
11 | CC(NC(=O)Nc1nccs1)C(=O)NC1CCCC1 (stereo not given) | 1.87
12 | CN(Cc1cnn(C)c1)Cc1nc(Cc2cccc(Cl)c2)no1 | 6.53
13 | CC(NCc1cnc(C2CCC2)s1)c1ccc(-n2cncn2)cc1 (stereo not given) | 1.44
14 | CC(NC(=O)N1CCC(CC(N)=O)CC1)c1csc2ccccc12 (stereo not given) | 1.73
15 | Nc1nccnc1C1CN(C(=O)c2ccc3c(c2)OCO3)CCO1 (stereo not given) | -23.7
16 | O=C1COc2cc(C(=O)N3CCCC(n4ccnc4)C3)ccc2N1 (stereo not given) | 1.75
17 | CCOc1ccnc(N2CCN(C(=O)c3cnc[nH]3)CC2)n1 | -2.06
18 | Cc1noc(C)c1CN1C(=O)[C@@H]2CC[C@H]1CN(Cc1cscn1)C2 | 0.854
19 | CN(C)C[C@H]1C[C@@H]2CN(C(=O)c3ccco3)C[C@@H]2O1 | -5.77
20 | COCc1nc(CNC2CCCC(C)(C)C2)no1 (stereo not given) | 2.55
21 | CC(C)N(Cc1ccccc1)Cc1nnsc1Cl | -9.44
22 | O=C(CCn1nc(C(F)(F)F)c(Cl)c1C1CC1)NN1CCOCC1 | 7.69

Row | SMILES | cytotoxicity at 10 µM [%]
23 | Cc1ncsc1CN1C[C@H](OCC(C)C)[C@H]2OCCC[C@H]21 | -140
24 | c1cnc(NCc2cncc3c2CCN(Cc2cccnc2)C3)nc1 | -68.5
25 | Cn1cccc1C(=O)NS(=O)(=O)c1cnn(-c2ccccc2F)c1 | -7.83
26 | Cc1cnc(C(=O)Nc2cc(F)ccc2OCC2CCCO2)cn1 (stereo not given) | -4.83
27 | Cn1cnnc1CNC(=O)C1CCCN(Cc2ccccc2)C1 (stereo not given) | 3.57
28 | CCOCCCNC(=O)c1nc2c(s1)CCCN2c1ccc(C)nn1 | 13.5
29 | CCn1nc(C)c2nc(C(C)C)nc(NCCCO)c21 | 6.48
30 | Cc1c(CN2CCc3[nH]cnc3C2C2CC2)[nH]c2ccc(F)cc12 (stereo not given) | 10.8
31 | CCOCCNC(=O)Nc1cccc(-c2nccn2C)c1 | -3.26
32 | CCCNC(=O)C1CCCN(Cc2ccc(-n3cncn3)c(C)c2)C1 (stereo not given) | 8.28
33 | CC(=O)NCCNC(=O)CN1CCCC1Cn1nc(C)nc1C (stereo not given) | -1.26
34 | CCCN(Cc1ccccc1C)C(CC)CO (stereo not given) | -6.08
35 | N#CCCN1CC(O)CN(C(=O)c2cccc(C(F)(F)F)c2)CC1=O (stereo not given) | 7.84
36 | COc1cccc(CNC(=O)NC2(c3nc(C)no3)CCCCC2)c1 | 4.04
37 | Cn1c(CCCNc2nccnc2C#N)nc2ccccc21 | -8.98
38 | Cc1cc(C)c(CCNC(=O)CN2CCCN(C(N)=O)CC2)c(C)c1 | -0.819
39 | CC(C)C(O)CNC(=O)Nc1ccc(F)c(Cl)c1 (stereo not given) | 5.6
40 | CCn1cc(S(=O)(=O)NCC(OC)c2ccccc2)cn1 (stereo not given) | 1.64
41 | COC(=O)CN(C(=O)c1ccco1)c1cccc(F)c1 | -4.81
42 | O=C(CSc1ccc2c(c1)OCCO2)NS(=O)(=O)c1cccs1 | -3.13
43 | CCN1C(=O)CCCC12CCCN(C(=O)c1cc(C)oc1C)C2 (stereo not given) | 4.09
44 | COCc1nnc(C(=O)N(C)Cc2cnc3ccccn23)o1 | 1.69

Row | SMILES | cytotoxicity at 10 µM [%]
45 | COc1cc2c(nn1)CCN(Cc1noc(CC(C)C)n1)C2 | -1.02
46 | NC(=O)C1CCN(C(=O)CCCc2nnc(-c3ccccc3)o2)CC1 | -13.2
47 | CC(Cn1cc(Cl)cn1)C(=O)Nc1ccc(CN2CCCCCC2)cc1 (stereo not given) | 8.66
48 | CN1C[C@@H](C(=O)NC2CCCC2)[C@@]2(COc3ccc(F)cc3C2=O)C1 | 2.1
49 | CC(CC(=O)O)CC(=O)Nc1sc2c(c1C(N)=O)CCc1ccccc1-2 (stereo not given) | 8.26
50 | Cn1c(CN2CCCC(Cn3cc(CCO)nn3)C2)cc2ccccc21 (stereo not given) | -0.849
51 | CN(C)[C@@H]1CCN(c2ncccn2)[C@H]1Cc1ccccc1 | -9.29
52 | CC(C(=O)N1CCOCC1)N1CCN(Cc2nccn2C)CC1 (stereo not given) | -1.71
53 | CC(C)C(NCc1ccc(Cn2cncn2)cc1)c1ccccc1 (stereo not given) | 4.1
54 | Cc1ncc(CN(Cc2ccccn2)Cc2ccccc2Cl)n1C | -1.45
55 | Cc1csc(C2CCCCN2C(=O)c2c[nH]c(C)n2)n1 (stereo not given) | -33.7
56 | CNC(=O)CN(C)C1CCN(c2ccc(Cl)cc2)CC1 | -1.15
57 | Cc1nccn1CCN(C)C(=O)c1cn(-c2ccccc2)nn1 | -0.651
58 | NCC1CN(c2nc(-c3ccccc3)nc3c2CCNCC3)CCO1 (stereo not given) | -14.9
59 | COc1ccc(CCN(C)C2CCCN(Cc3noc(C)n3)C2)cc1 (stereo not given) | -4.59
60 | N#Cc1cccc(N2CCCC3(CN(C(=O)[C@H]4CCCO4)CCO3)C2)c1 (stereo not given in full) | 3.53
61 | CNC(=O)NC(=O)Cn1cc(-c2ccccc2)cn1 | 3.37
62 | Cc1c(C(=O)N2CCCOCC2)nnn1-c1cccc2cnccc12 | 11.8
63 | Cc1ccc(CC(=O)N2CCCN(Cc3nccn3C)CC2)cn1 | -22.3
64 | CC(C)(C)OC(=O)N[C@H]1CCN(C(=O)c2cc(Cl)c[nH]2)C1 | -2.84
65 | CN(C)C(=O)[C@H]1C[C@H]2OCC[C@H]2N(Cc2ccccn2)C1 | -75.5
66 | COc1cc(N2C[C@@H]3COC[C@]3(COCc3cccc(C)n3)C2)ncn1 | 12.4

Row | SMILES | cytotoxicity at 10 µM [%]
67 | Cc1nc(CN(C)C2CCN(CCCOc3ccccc3C)C2)no1 (stereo not given) | 2.24
68 | Cc1ccccc1CN1CCN(C(C)c2nc(C3CC3)no2)CC1 (stereo not given) | -22.2
69 | COC(=O)C(C)(C)NC(=O)C1CC(=O)N(CC(C)C)C1 (stereo not given) | -152
70 | CC(C)Cn1ncc2cc(C(=O)N(C)Cc3cccc(O)c3)cnc21 | -4.67
71 | CC(C)c1nc(CN2CCN(C(=O)CC3CCCCC3)CC2)no1 | -0.95
72 | CN(CC(O)COc1ccc(C(F)(F)F)cc1)C(=O)Nc1nncs1 (stereo not given) | -11.1
73 | CC(=O)Nc1ncc(S(=O)(=O)Nc2ccc(C)cc2)s1 | 8.6
74 | Cc1cccc(-c2ccc(C(=O)NCCN(C)C3CC3)c(=O)[nH]2)c1 | -6.81
75 | N#Cc1c(Cl)nsc1N1CCN(CC2CCCCC2)CC1 | -8.67
76 | CCCc1nc(CN2CCN(C(C)c3nc(C4CC4)no3)CC2)no1 (stereo not given) | -8.14
77 | CN(C(=O)COc1ccc(F)cc1)[C@@H]1CC[C@@H](n2ccnc2)[C@@H]1O | -5.28
78 | Cc1nc(CNC(C(=O)N2CCOCC2)c2ccccc2)cs1 (stereo not given) | 7.33
79 | CC(C)c1ccc2c(c1)C1(CC(=O)Nc3[nH]ncc31)C(=O)N2C (stereo not given) | -0.582
80 | CC(CNC(=O)Nc1ccc(F)cc1-n1cccc1)N1CCOCC1 (stereo not given) | -8.71
81 | Cn1cc(N2CC3(CCN(Cc4ccoc4)CC3)OCC2=O)cn1 | -1.66
82 | Cc1ccc(C)c2c(O)cc(CN3CCNC(=O)C3C)nc12 (stereo not given) | -1.66
83 | Cc1nc(CN2CCN(C(=O)C(c3ccccc3C)N(C)C)CC2)no1 (stereo not given) | 1.06
84 | Cc1cccc(C2(O)CCN(Cc3ccccc3N3CCCC3)CC2)c1 | 10.6
85 | NCCn1nc(C2CCN(Cc3ccccc3Cl)C2)c2nccnc21 (stereo not given) | -14.9
86 | Cc1nn(C)cc1CN1CCc2nc3sccc3c(=O)n2CC1 | -1.87
87 | CCc1ccc(CNC(=O)NC(C)CN2CCOCC2)s1 (stereo not given) | -1.84
88 | CCC(CC)C(=O)NS(=O)(=O)CCc1ccccc1 | 1.76

Row | SMILES | cytotoxicity at 10 µM [%]
89 | Cn1cc(N2CC3(CCN(CC4CCOCC4)CC3)OCC2=O)cn1 | -9.29
90 | CNC(=O)c1cccc(C2CNCCN2C(=O)c2ccn(C)n2)c1 (stereo not given) | -4.22
91 | COc1ccc(CC(C)Nc2cccc(F)c2)cc1 (stereo not given) | 5.82
92 | Cn1nnc2c1CCN(Cc1nccs1)C2COCc1ccccc1 (stereo not given) | -2.01
93 | Cc1cc(C(=O)N2CCCCC2C)ccc1NCCCO (stereo not given) | -4.35
94 | COc1ccccc1OC1CCN(c2nc(N)nc3[nH]cnc23)CC1 | 2.94
95 | CC(C)S(=O)(=O)Cc1cccc(NC(=O)c2ccc[nH]2)c1 | -0.118
96 | Cc1nc(C2CCCN2CC(=O)NCCc2ccc(Cl)cc2)no1 (stereo not given) | 8.52
97 | Cc1nc(N2CCN(C(=O)c3ccsc3)CC2)c2cnn(C)c2n1 | -10.6
98 | O=C(C[C@@H]1COC[C@H]2CN(CC3CC3)C[C@@H]12)N1CCCCO1 | 4.08
99 | COCc1ccc(C(=O)N2CCN(CC3CC3)[C@@H]3CS(=O)(=O)C[C@@H]32)o1 | -15.5
100 | CNC(=O)C1CCCN(C(=O)NCCC2Cc3ccccc3C2)C1 (stereo not given) | 15.4
101 | Cc1ccc(S(=O)(=O)n2ccn(C(=O)CC(C)C)c2=O)cc1 | 11.2
102 | CN1CC(C(=O)N(C)Cc2cc(-c3cccnc3)no2)NC1=O (stereo not given) | -3.08
103 | CCN(CC)C1CCN(C(=O)NCc2cccc(NC(C)=O)c2)C1 (stereo not given) | 4.55
104 | Cn1cc(CN2CC[C@@H]3[C@@H]2CCN3C(=O)Cc2cccc(F)c2)cn1 | -80
105 | COc1cccc(C(C(=O)O)N(C)Cc2ccc(C)o2)c1 (stereo not given) | -1.35
106 | O=C(NCc1ccccc1-n1cccn1)N1CCC(N2CCCC2)C1 (stereo not given) | -0.554
107 | CC(=O)NC1CCCN(C(=O)NCc2cccnc2N(C)C)C1 (stereo not given) | -1.97
108 | O=C(C1CCOC1)N1C[C@H]2CN(Cc3nccs3)C[C@H]2C1 (stereo not given in full) | 5.04
109 | COc1ccc(-c2cnc(N(C)C)nc2C2CNCCO2)cc1 (stereo not given) | -1.4
110 | CCc1c(C)sc(NC(=O)CN2CCOCC2)c1C(=O)OC | 19.3
